Experimental findings from ChEMBL document CHEMBL4033733, “Enterovirus inhibitory activity of C-8-tert-butyl substituted 4-aryl-6,7,8,9-tetrahydrobenzo[4,5]thieno[3,2-e][1,2,4]triazolo[4,3-a]pyrimidin-5(4H)-ones” (Bioorg Med Chem Lett, 2017) are described below.

Data set [1] deals with Liver. As to the kind of experiment: Stability in human liver microsomes assessed as compound remaining by mass spectrometry. In kind it is ADME, microsome. The essentials: (§1)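 Phase I metabolic stability in human or rat liver microsomes, with buspirone as reference. Parent compound remaining was quantified by quantitative mass spectrometry and expressed as a percentage.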

In data set [2] the test system is Liver. In words: Stability in rat liver microsomes assessed as compound remaining by mass spectrometry. In kind it is ADME, microsome. The essentials: as §1
On the technique in general: Microsomes from liver hold many membrane-bound enzymes, among them those of drug oxidation.

In another data set the test system is Poliovirus 3. In words: Antiviral activity against human poliovirus 3 infected in human HeLa cells assessed as reduction in virus-induced cytopathicity incubated for 3 days by MTT assay. The format is functional, cell-based. The settings on record: Enterovirus C, 72 h. The essentials:
(§2)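 Cytopathic-effect reduction assay in HeLa cells infected with coxsackievirus B1, B3 or poliovirus 3, with pleconaril as reference. EC50 is the concentration that improves viability of infected HeLa cells by 50%. CC50 is the concentration that reduces viability of uninfected HeLa cells by 50%. SI is CC50/EC50.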
A general note: Cytopathic effects are the visible damage that an infection or toxin causes in cultured cells.

For a further data set, the system named is Coxsackievirus B3. As to the kind of experiment: Antiviral activity against human coxsackievirus B3 infected in human HeLa cells assessed as reduction in virus-induced cytopathicity incubated for 3 days by MTT assay. In kind it is functional, cell-based. The settings on record: Enterovirus B, 72 h. The essentials:
(§3)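 HeLa cells infected with enterovirus (coxsackievirus B1 or B3); protection from virus-induced cytopathic effect measured. EC50 is the concentration restoring 50% viability of the infected cells. Pleconaril served as reference.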

Data set [3] can be described thus: Cytotoxicity in human HeLa cells assessed as reduction in cell viability incubated for 3 days by MTT assay. In kind it is cell-based. A digest of the protocol:
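Uninfected HeLa cells; CC50 is the concentration lowering cell viability by 50%.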
For orientation: Formazan colour is commonly taken as a measure of viable cells.

The next data set deals with Coxsackievirus B1. In words: Antiviral activity against human coxsackievirus B1 infected in human HeLa cells assessed as reduction in virus-induced cytopathicity incubated for 3 days by MTT assay. The format is functional, cell-based. The settings on record: Enterovirus B, 72 h. The essentials:
as §3

Data set [4] is described as follows: Cytotoxicity in human H1HeLa cells assessed as reduction in cell viability incubated for 3 days by MTT assay. In kind it is cell-based, H1-HeLa. A digest of the protocol: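 Uninfected H1 HeLa cells; CC50 is the concentration lowering cell viability by 50%.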
Another data set concerns rhinovirus B14. In words: Antiviral activity against human rhinovirus 14 infected in human H1HeLa cells assessed as reduction in virus-induced cytopathicity incubated for 3 days by MTT assay. In kind it is functional, cell-based. The settings on record: Rhinovirus B, H1-HeLa, 72 h. A digest of the protocol: (§4)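 H1 HeLa cells infected with rhinovirus (14, 21 or 71); EC50 is the concentration restoring 50% viability of the infected cells. Pleconaril served as reference.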

The next data set relates to rhinovirus A21. As to the kind of experiment: Antiviral activity against human rhinovirus 21 infected in human H1HeLa cells assessed as reduction in virus-induced cytopathicity incubated for 3 days by MTT assay. In kind it is functional, cell-based. The settings on record: Rhinovirus A, H1-HeLa, 72 h. A digest of the protocol: as §4
Data set [5] in a line: Antiviral activity against human rhinovirus 71 infected in human H1HeLa cells assessed as reduction in virus-induced cytopathicity incubated for 3 days by MTT assay. As to conditions: Rhinovirus A, H1-HeLa, 72 h. In kind it is functional, cell-based, Human rhinovirus A71. The essentials:
as §4

Data set [6] is described as follows: Selectivity index, ratio of CC50 for human HeLa cells to EC50 for human coxsackievirus B1 infected in human HeLa cells. The format is toxicity, cell-based. As to conditions: read-out: Ratio CC50/EC50. A digest of the protocol: as §2
The nature of data set [7]: Selectivity index, ratio of CC50 for human HeLa cells to EC50 for human coxsackievirus B3 infected in human HeLa cells. In kind it is toxicity, cell-based. As to conditions: read-out: Ratio CC50/EC50. The essentials:
as §2

Data set [8] is described as follows: Selectivity index, ratio of CC50 for human HeLa cells to EC50 for human poliovirus 3 infected in human HeLa cells. The format is toxicity, cell-based. The settings on record: read-out: Ratio CC50/EC50. A digest of the protocol: as §2

Each structure is given as a SMILES string.

With `O=C1CC2(CCCC2)CC(=O)N1CCCCN1CCN(c2ncccn2)CC1` [BUSPIRONE], the figures for the Stability in the data set on Liver [1] and in the data set on Liver [2] were 3.52% and 0.119%, respectively.

Turning to `CC(C)(C)C1CCc2c(sc3c2c(=O)n(-c2ccc(C(F)(F)F)cc2)c2nncn32)C1` (stereo unspecified), the EC50 in the data set on Poliovirus 3 was greater than 35.5 µM; in the data set on Coxsackievirus B3 it was greater than 35.5 µM; in the data set on Coxsackievirus B1, greater than 35.5 µM; in the data set on rhinovirus B14, greater than 31.4 µM; in the data set with rhinovirus A21, greater than 31.4 µM; in [5], greater than 31.4 µM. For the same compound, the CC50 at 72 h in data set [3] came to 35.5 µM; in data set [4], 31.4 µM.

For the compound `Cc1ccc(-n2c(=O)c3c4c(sc3n3cnnc23)CC(C(C)(C)C)CC4)cc1` (stereo unspecified), the EC50 in the data set with Poliovirus 3 came out at 1.94 µM; with Coxsackievirus B3, 12.9 µM; in the data set on Coxsackievirus B1, 14.3 µM; in the data set with rhinovirus B14, 1.8 µM; in the data set on rhinovirus A21, 2.4 µM; in data set [5], 1.8 µM. Besides, the results for the cytotoxic concentration (CC50) at 72 h in data set [3] and in [4] were 32.8 µM and 11.1 µM, respectively.

On to `CCCC1CCc2c(sc3c2c(=O)n(-c2ccccc2)c2nncn32)C1` (stereo unspecified), for which the EC50 in the data set with Poliovirus 3 was 20 µM; in the data set with Coxsackievirus B3, greater than 41 µM; in the data set on Coxsackievirus B1, greater than 41 µM; with rhinovirus B14 it was 18.1 µM; with rhinovirus A21, greater than 31.7 µM; in [5], 14 µM. In addition, the CC50 at 72 h in data set [3] was determined as 41 µM; in data set [4], 31.7 µM.

Regarding `CC1(C)Cc2c(sc3c2c(=O)n(-c2ccccc2)c2nncn32)C(C)(C)C1`, the EC50 in the data set on Poliovirus 3 is greater than 9.09 µM; in the data set on Coxsackievirus B3, greater than 9.09 µM; in the data set with Coxsackievirus B1 it was greater than 9.09 µM; in the data set on rhinovirus B14, greater than 9.6 µM; with rhinovirus A21, greater than 9.6 µM; in data set [5] it was greater than 9.6 µM. Also, the 50% cytotoxic concentration (CC50) at 72 h came out at 9.09 µM in [3] and 9.6 µM in data set [4].

Regarding `CC(C)(C)C1CCc2c(sc3c2c(=O)n(-c2ccccc2)c2nncn32)C1` (stereo unspecified), the EC50 turned out to be 1.95 µM with Poliovirus 3; 8.65 µM in the data set on Coxsackievirus B3; 8.85 µM with Coxsackievirus B1; 1.7 µM with rhinovirus B14; 2.5 µM with rhinovirus A21; 1.6 µM in data set [5]. Besides, the figures for the cytotoxic concentration (CC50) at 72 h in data set [3] and in [4] were greater than 100 µM and 9.6 µM, respectively. Besides, the selectivity ratio was greater than 11.2 in data set [6], greater than 11.5 in data set [7] and greater than 51.2 in data set [8]. The Stability was found to be 63.2% with Liver [1] and 51.5% in the data set with Liver [2].

On to `COc1ccc(-n2c(=O)c3c4c(sc3n3cnnc23)CC(C(C)(C)C)CC4)cc1` (stereo unspecified), for which the concentration giving a half-maximal response (EC50) with Poliovirus 3 was 3.63 µM; in the data set with Coxsackievirus B3, greater than 39.1 µM; in the data set on Coxsackievirus B1 it was greater than 39.1 µM; in the data set on rhinovirus B14 it was 1.9 µM; in the data set on rhinovirus A21 it was 2.6 µM; in data set [5] it was 1.8 µM. In addition, the figures for the cytotoxic concentration (CC50) at 72 h in data set [3] and in data set [4] were 39.1 µM and 21.9 µM, respectively.

Turning to `CC(C)(C)C1CCc2c(sc3c2c(=O)n(-c2ccccc2Cl)c2nncn32)C1` (stereo unspecified), the EC50 is 1.84 µM in the data set with Poliovirus 3; 16.2 µM with Coxsackievirus B3; 19.5 µM with Coxsackievirus B1; 2.5 µM in the data set with rhinovirus B14; 14.7 µM with rhinovirus A21; 3.9 µM in data set [5]. The figures for the CC50 at 72 h in data set [3] and in data set [4] were 26.3 µM and 20.7 µM, respectively.

`CC1CCCc2sc3c(c21)c(=O)n(-c1ccccc1)c1nncn31` (stereo unspecified): the concentration for a half-maximal effect (EC50) (in the data set on Poliovirus 3; in the data set on Coxsackievirus B3; in the data set with Coxsackievirus B1; with rhinovirus B14; in the data set with rhinovirus A21; in data set [5]) was greater than 100 µM in each case. Further, the CC50 at 72 h in [3] and in [4] was greater than 100 µM each time.

`Cc1ccccc1-n1c(=O)c2c3c(sc2n2cnnc12)CC(C(C)(C)C)CC3` (stereo unspecified): the EC50 with Poliovirus 3 is 3.44 µM; in the data set with Coxsackievirus B3, 9.22 µM; in the data set with Coxsackievirus B1 it was 9.83 µM; with rhinovirus B14 it was 8.8 µM; in the data set on rhinovirus A21, greater than 35.4 µM; in data set [5], 10.1 µM. For the same compound, the CC50 at 72 h in data set [3] stood at 39.1 µM; in data set [4], 35.4 µM.

On to `CC1CCc2c(sc3c2c(=O)n(-c2ccccc2)c2nncn32)C1` (stereo unspecified), for which the EC50 in the data set with Poliovirus 3 is greater than 79 µM; in the data set on Coxsackievirus B3 it was greater than 79 µM; in the data set on Coxsackievirus B1, greater than 79 µM; in the data set with rhinovirus B14, 16.4 µM; in the data set on rhinovirus A21 it was greater than 69 µM; in data set [5], greater than 69 µM. The cytotoxic concentration (CC50) at 72 h in data set [3] came out at 79 µM; in [4], 69 µM.

Consider `Cc1cc(CCCOc2c(C)cc(-c3noc(C(F)(F)F)n3)cc2C)on1` [PLECONARIL], for which the 50% effective concentration (EC50) with Poliovirus 3 is 0.51 µM; in the data set with Coxsackievirus B3 it was greater than 42.8 µM; in the data set with Coxsackievirus B1 it was 0.13 µM; in the data set on rhinovirus B14 it was 0.31 µM; with rhinovirus A21, 0.083 µM; in data set [5], 0.013 µM. In addition, the CC50 at 72 h in data set [3] amounted to 42.8 µM; in data set [4] it was 53.5 µM.

For `CC(C)(C)C1CCc2c(sc3c2c(=O)n(-c2ccccc2)c2nnc(-c4ccccc4)n32)C1` (stereo unspecified), the concentration for a half-maximal effect (EC50) was greater than 31.9 µM in the data set with Poliovirus 3; greater than 31.9 µM in the data set with Coxsackievirus B3; greater than 31.9 µM in the data set on Coxsackievirus B1; greater than 8.7 µM with rhinovirus B14; greater than 8.7 µM in the data set with rhinovirus A21; greater than 8.7 µM in data set [5]. Also, the 50% cytotoxic concentration (CC50) at 72 h in data set [3] came to 31.9 µM; in data set [4], 8.7 µM.

Turning to `CC(C)(C)C1CCc2c(sc3c2c(=O)n(-c2ccc(Cl)cc2)c2nncn32)C1` (stereo unspecified), the EC50 with Poliovirus 3 was 8.35 µM; in the data set on Coxsackievirus B3, greater than 36.5 µM; in the data set on Coxsackievirus B1 it was greater than 36.5 µM; in the data set with rhinovirus B14 it was 3.7 µM; in the data set on rhinovirus A21, greater than 18.8 µM; in data set [5], 3.8 µM. Also, the CC50 at 72 h in data set [3] is 36.5 µM; in data set [4] it was 18.8 µM.

By EC50 is commonly meant the midpoint of the concentration-response curve. By CC50 is commonly meant the concentration that lowers cell viability or growth by half.
